Screening results as filed in PubChem.
An excerpt weighted towards active compounds, which were near 3.8% of everything screened.
hERG protect – compounds protecting human hERG from proarrhythmic drug block | actives 0.51% (n = 310,000) | CHO-hERG, FluxOR thallium flux, dofetilide IC70 present | activation (rescue from dofetilide block), less the hit threshold, % at 10 µM | AID 1511;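 active = activation above the mean of controls blocked by dofetilide plus 5 SD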;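 also: thallium influx through hERG after potassium depolarization seen as dye fluorescence rise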
KCNK9 inh – blocks the human KCNK9 two-pore domain potassium channel; Q9NPC2; HEK293 KCNK9, FluxOR thallium flux fluorescence; hits give low values; B-score at 10 µM; actives 1.2% (n = 310,000); AID 488922;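 active = ratio B-score over 3 SD below the library mean, with starting fluorescence within 5 SD of its mean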;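 also: negative B-score means less thallium flux so channel inhibition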
KCNQ1 block – inhibitors of human KCNQ1 potassium channel; P51787; CHO-K1 KCNQ1, FluxOR thallium flux fluorescence; hits give high values; B-score at 10 µM; actives 1.3% (n = 310,000); AID 2642;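 active = compounds whose thallium flux B-score, printed positive for inhibition, exceeds three library SD while starting fluorescence stays within three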;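 also: channel opened by potassium depolarization with thallium stimulus after 20 min compound exposure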
KCNQ1 act – potentiators or activators of human KCNQ1 potassium channel. P51787. CHO-K1 KCNQ1, thallium flux FluxOR fluorescence; hits give high values. B-score at 10 µM. actives 0.35% (n = 310,000). AID 2648;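 active = fluorescence ratio B-score, a plate-corrected score, at least three library SD, with initial intensity B-score within 5 SD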
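Doses: Single concentration per compound, DMSO matched to controls | Test system: KCNQ1-transfected CHO-K1 cells | Timing: 90 min dye loading and 20 min compound exposure, both at room temperature | Measured by: Kinetic FluxOR thallium fluorescence, 10-s 1-Hz baseline, 110-s post-stimulus read | Medium: Assay buffer with matched DMSO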
KCNK3 inh – human KCNK3 channel inhibition, primary screen; CHO-KCNK3 thallium flux, FluxOR fluorescence; hits give low values; O14649; AID 602410; actives 0.84% (n = 340,000); B-score at 10 µM;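 active = B-score under library mean minus 4 SD, starting fluorescence ratio at most library mean plus 5 SD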;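 also: more negative B-score means stronger inhibition of thallium flux through KCNK3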
Kir21 block – inhibitors of mouse Kir2.1 inward-rectifier potassium channel. HEK293-Kir2.1, FluxOR thallium flux fluorescence; hits give low values. actives 0.85% (n = 310,000). B-score at 10 µM;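 active = fluorescence ratio B-score at or below minus 3 SD of library scores, with starting-brightness B-score within 2 SD, cut at about -4.2 in these data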;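 also: channel flux triggered by added potassium and thallium sulfate stimulus; B-score of peak minus minimum fluorescence over baseline after thallium stimulus; more negative B-score means stronger Kir2.1 block with less thallium influx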
Target sequence (P35561 whole entry, looked up): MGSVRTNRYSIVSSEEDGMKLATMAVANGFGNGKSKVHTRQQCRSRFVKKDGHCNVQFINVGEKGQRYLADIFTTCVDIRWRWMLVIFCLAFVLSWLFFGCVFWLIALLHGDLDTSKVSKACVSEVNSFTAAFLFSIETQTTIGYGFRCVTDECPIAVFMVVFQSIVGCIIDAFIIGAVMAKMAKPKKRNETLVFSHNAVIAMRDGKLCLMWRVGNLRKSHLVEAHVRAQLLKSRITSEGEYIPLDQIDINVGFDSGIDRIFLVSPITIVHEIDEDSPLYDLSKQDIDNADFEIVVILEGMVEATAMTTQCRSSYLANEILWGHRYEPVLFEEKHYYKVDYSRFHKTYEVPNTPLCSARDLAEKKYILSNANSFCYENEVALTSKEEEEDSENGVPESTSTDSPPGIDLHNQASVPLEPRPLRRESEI
KCNQ1 inh valid – reconfirmed blocker of the human KCNQ1 potassium channel; shares compounds with KCNQ1 block; KCNQ1 cell line, FluxOR thallium flux fluorescence; inhibition, % at 10 µM; actives 93% (n = 1,600); AID 588353;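 active = primary screen active, with duplicate mean exceeding buffer control mean plus 3 SD of buffer wells, cut at about 28% in these data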;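 also: 0% = buffer control ratio and 100% = XE991 inhibitor control ratio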
CHO KCNQ1 ctr – activity in parental CHO cells lacking KCNQ1 | parental CHO-K1, FluxOR thallium flux fluorescence ratio; hits give low values; zero means no signal rise above baseline | fluorescence ratio (Tl flux) at 10 µM | actives 21% (n = 1,600) | shares compounds with KCNQ1 block | AID 588366;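 active = mean of duplicate thallium-flux fluorescence ratios in parental host cells more than 5 SD below the buffer control mean, cut at about 0.38 in these data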;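 also: ratio is peak minus minimum fluorescence divided by baseline fluorescence; actives read low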
KCNQ1 ephys val – human KCNQ1 inhibition validated by electrophysiology; shares compounds with KCNQ1 block; KCNQ1-CHO cells, automated patch clamp current; calls only at 10 µM; actives 20% (n = 490);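 active = KCNQ1 current drop exceeding 3 SD of negative control wells, seen in both duplicate runs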;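 also: steady state current during a 2 s step from -80 to +40 mV; negative values mean current inhibition and positive values mean potentiation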
KCNQ2 spec – selectivity of KCNQ1 inhibitors: inhibition of rat KCNQ2 channel; shares compounds with KCNQ1 block; KCNQ2 cells, FluxOR thallium flux fluorescence; inhibition, % at 10 µM; actives 71% (n = 1,600); AID 651746;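 active = mean percent inhibition of the KCNQ2 thallium signal more than 5 SD above the buffer-only control wells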;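 also: KCNQ2 expressed in CHO cells; 0% = buffer control wells and 100% = XE-991 inhibitor control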
KCNQ1 KCNE1 spec – selectivity of KCNQ1 inhibitors: inhibition of human KCNQ1/KCNE1 channel; shares compounds with KCNQ1 block; AID 652147; actives 77% (n = 1,600); KCNQ1/KCNE1 cells, FluxOR thallium flux fluorescence; inhibition, % at 10 µM;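 active = mean percent inhibition of duplicate wells above the buffer-only control mean plus 3 SD of those controls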;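 also: 0% = buffer only wells and 100% = XE-991 inhibitor control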
* hit, by the source's call; i = inactive; . = no result shown; + = active, no number.

SMILES	hERG protect	KCNK9 inh	KCNQ1 block	KCNQ1 act	KCNK3 inh	Kir21 block	KCNQ1 inh valid	CHO KCNQ1 ctr	KCNQ2 spec	KCNQ1 KCNE1 spec	others
CCOC(=O)Cc1nn[nH]n1	-3	i	7*	i	i	-0.02	0	0.48	i	37%*
O=C(CCC1CCCC1)N1CCN(S(=O)(=O)c2ccc(Br)cc2)CC1	.	.	.	.	i	.	.	.	.	.
CCCNC(=O)c1ccc2c(=O)c(O)c(-c3ccsc3)[nH]c2c1	-4	i	i	i	i	0.67	.	.	.	.
O=C(Nc1cccc(F)c1)c1ccc(-c2ccccc2Cl)o1	-15	i	8*	i	i	-0.3	161*	0.31*	119%*	+
CC(NS(=O)(=O)c1ccc(Cl)c(Cl)c1)C(=O)OCC(=O)Nc1ccc2c(c1)OCO2 (stereo unspecified)	-9	i	6*	i	i	0.32	0	0.47	62%*	i
O=C(CSc1nnc(-c2ccco2)n1-c1ccccc1)NCC1CCCO1 (stereo unspecified)	-8	i	i	i	i	0.33	.	.	.	.
CC1CCN(CCCOc2ccc(Br)cc2Cl)CC1	-13	i	7*	i	i	-7.6*	62*	0.47	i	90%*
Cc1nonc1NC(=O)CSc1nnc(-c2ccoc2C)n1-c1cccc(Cl)c1	-13	i	7*	i	i	-2.7	34*	0.43	70%*	68%*
O=C(CCc1ccccc1)N/N=C\C1CC=CCC1 (stereo unspecified)	-10	i	i	i	i	0.35	.	.	.	.
CN(C)CCCN(C(=O)c1ccc2c(c1)CCCC2)c1nc2cc3c(cc2s1)OCO3	-16	i	7*	i	i	-2.5	48*	0.46	76%*	36%*
Cc1nnc(-c2ccc(N3CCOCC3)c([N+](=O)[O-])c2)o1	.	.	.	.	i	.	.	.	.	.
COC(=O)c1[nH]c2ccc(C)cc2c1NS(=O)(=O)c1ccc(F)c(C)c1	-18	i	i	i	i	-0.21	.	.	.	.
COc1cc2c(cc1OC)[C@@H](NC(=O)Cc1ccc(F)cc1)[C@H](OCc1ccccc1)C2	.	.	.	.	i	.	.	.	.	.
Cn1ncc2c(N3CCN(c4ccc(Cl)c(Cl)c4)CC3)ncnc21	-16	i	10*	i	i	0.15	103*	0.48	i	61%*	KCNQ1 ephys val=i
Cc1ccc(C(=O)O)cc1N1C(=O)c2cccc3c([N+](=O)[O-])ccc(c23)C1=O	-21	i	i	i	i	-0.61	.	.	.	.
COc1ccc(Nc2nc(NC(C)(C)C)nc(N3CCCC3)n2)c(OC)c1	-15	i	8*	i	i	-0.26	144*	0.32*	i	+
CCC(C)n1c(NC(=O)c2ccccc2)c(C#N)c2nc3ccccc3nc21 (stereo unspecified)	-15	i	8*	i	i	-0.16	82*	0.44	64%*	i
Cc1ccc2cc(/C=C(\C#N)C(N)=O)c(N3CCCCC3)nc2c1	-6	i	i	i	i	-0.45	.	.	.	.
COc1ccc2oc(C(=O)N3CCN(C(c4ccccc4)c4ccccc4)CC3)c(C)c2c1	-12	i	9*	i	i	0.16	93*	0.44	101%*	114%*	KCNQ1 ephys val=+
CSc1nsc(/C=C/Nc2ccc(C)cc2)c1C#N	-10	i	7*	i	i	-0.31	0	0.51	i	57%*
CCOC(=O)/C(=N/Nc1ccccc1)N1CCCc2ccccc21	-12	i	i	i	i	0.13	.	.	.	.
O=C1COc2ccc(C(=O)NCc3ccc4c(c3)OCO4)cc2N1	-11	i	7*	i	i	1.3	104*	0.48	86%*	112%*	KCNQ1 ephys val=+
CCOC(=O)N1CCN(c2nc3ccccc3nc2C(C#N)S(=O)(=O)c2ccc(C)cc2)CC1 (stereo unspecified)	-10	i	9*	i	i	-0.03	61*	0.51	i	50%*
Cc1cc(Cl)ccc1C(=O)C1CCCN(C(=O)c2cccc(N3CCCC3=O)c2)C1 (stereo unspecified)	-9	i	i	i	i	-2.3	.	.	.	.
Oc1c(C=Nc2cccc3cccnc23)sc2ccccc12	-18	-8.1*	10*	i	.	0.68	88*	0.36*	i	134%*
SMILES	hERG protect	KCNK9 inh	KCNQ1 block	KCNQ1 act	KCNK3 inh	Kir21 block	KCNQ1 inh valid	CHO KCNQ1 ctr	KCNQ2 spec	KCNQ1 KCNE1 spec	others
COc1ccc(CC(=O)Nc2cccc(-c3csc(C)n3)c2)cc1	-2	i	i	i	i	0.56	.	.	.	.
O=C(NC1CCCCC1)C(c1ccncc1)N(Cc1ccc2c(c1)OCO2)C(=O)c1cnsn1 (stereo unspecified)	-7	i	7*	i	i	1.7	65*	0.44	i	72%*
Cc1ccc(O)c(-c2cc(C(F)(F)C(F)F)[nH]n2)c1	-16	i	6*	i	i	1.8	93*	0.51	105%*	129%*	KCNQ1 ephys val=+
O=C(CN(Cc1ccccc1)C(=O)CNS(=O)(=O)c1ccc(F)cc1)NCc1ccco1	-3	i	i	i	i	-0.54	.	.	.	.
COc1ccc(CCC(=O)N2CCN(c3ccccc3)CC2)cc1OC	-8	i	i	i	i	-0.04	.	.	.	.
O=C(Nc1ccc(F)cc1)c1ccccc1NS(=O)(=O)N1CCCC1	-10	i	7*	i	i	0.51	82*	0.54	67%*	i
COc1ccccc1NC(=O)N(Cc1ccccc1)c1ccccn1	-7	i	7*	i	i	-0.77	95*	0.42	85%*	102%*	KCNQ1 ephys val=i
CCOc1ccc(NC(=O)CN2CCN(C3c4ccccc4-c4ccccc43)CC2)cc1	-8	i	i	i	i	-0.56	.	.	.	.
